Laboratory results from PMC9524259 (Journal of medicinal chemistry, 2022).
Entries after “also recorded” stand apart in the source; their conditions may differ.

What was measured:
[1] = tested on: MDA-MB-231 cells; experiment: Antiproliferative MTT assay, MDA-MB-231; format: cell-based; details: for IC50: read-out: MDA-MB-231 IC50, 72 h with drug, MTT assay
[2] = tested on: A549 cells; experiment: Antiproliferative MTT assay, A549; format: cell-based; details: for IC50: read-out: A549 IC50, 72 h with drug, MTT assay
[3] = tested on: MDA-MB-231 cells; experiment: Clonogenic assay, MDA-MB-231; format: cell-based; details: 48 h treatment then 7 days fresh media
Summary of the method: (§1)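 Cells were seeded at 125 cells/mL in 6-well plates and left overnight to attach. Test compound was applied at two concentrations for 48 h at 37 °C, then removed. Fresh medium followed, changed every alternate day, for 7 days. Cells were washed in PBS, fixed in 4% paraformaldehyde and stained with 0.2% crystal violet for 1 h. Colonies of >50 cells were counted, and % growth was calculated relative to control; mean ± SD, n = 3.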

[4] = biological target: T1, gankyrin (Homo sapiens, UniProt O75832); experiment: Protein thermal shift; format: binding; details: Table S1
T1 sequence (O75832 1-226): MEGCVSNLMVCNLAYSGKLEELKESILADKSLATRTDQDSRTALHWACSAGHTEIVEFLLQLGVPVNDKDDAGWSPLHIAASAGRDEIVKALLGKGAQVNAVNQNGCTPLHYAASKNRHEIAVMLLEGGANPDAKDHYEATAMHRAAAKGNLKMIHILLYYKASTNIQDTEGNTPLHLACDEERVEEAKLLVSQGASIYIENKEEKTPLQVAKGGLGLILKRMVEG

[5] = biological target: T1, gankyrin; experiment: Circular dichroism spectra and thermal denaturation; format: binding; details: for CD spectra: α-helical (secondary structure) content of gankyrin: 100 nM to 1.5 μM compound, minima at 208 and 222 nm; for thermal denaturation of gankyrin monitored at 217 nm: 1.5 μM compound, 5 – 90 °C; for gankyrin precipitation in CD sample (visual examination): in presence of compound
Summary of the method: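 Gankyrin, His6-tagged, was expressed in LB cultures with 1 mM IPTG induction at 25 °C for ~5 h. It was purified by Ni-IMAC, the tag cut with TEV, then dialysed and re-passed over Ni-IMAC. CD was run in 1x PBS, 0.5% DMSO, pH 7.4, in a 1 mm cuvette, with test compound at 100 nM–1.5 μM. Spectra covered 190–260 nm with six accumulations. Thermal melts were read at 217 nm, 5–90 °C, 1 °C/min.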

[6] = tested on: MDA-MB-231 cells; experiment: Western blot of TSP levels, MDA-MB-231; format: cell-based; details: 48 h; for p53 levels: mutant p53
Summary of the method: (§2)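 Cells in 10 cm dishes were treated 48 h with varying concentrations of test compound (0.5% DMSO final) or DMSO alone. HuH6 and MDA-MB-231 were grown in DMEM/10% FBS; A549 in RPMI 1640. Harvested cells were lysed in RIPA with protease/phosphatase inhibitors, on ice for 60 min. Equal protein (15 μg) was run under reducing conditions and blotted to PVDF. Probes were p53, phospho-p53 S6 and S15, Rb, gankyrin, and cyclophilin.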

[7] = tested on: MDA-MB-231 spheroids; experiment: Live-dead cell assay, MDA-MB-231 spheroids; format: cell-based; details: day 15, IC50 and half IC50 concentrations
Summary of the method: (§3)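 Spheroids from the growth study were stained after day 15 with calcein AM (live) and EthD-III (dead). Incubation was 30 min in the dark at room temperature, followed by fluorescence imaging at 4X. Live and dead signal were quantified; mean ± SD, n = 4.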

[8] = tested on: A549 cells; experiment: Clonogenic assay, A549; format: cell-based; details: 0.15 μM, 48 h treatment then 7 days fresh media
Summary of the method: as §1

[9] = tested on: A549 cells; experiment: Western blot of TSP levels, A549; format: cell-based; details: 48 h
Summary of the method: as §2

[10] = tested on: A549 cells; experiment: Cell cycle analysis, A549; format: cell-based; details: 0.3 μM, 72 h
[11] = biological target: T2, gankyrin in A549 cells (Homo sapiens, UniProt O75832); experiment: Cellular thermal shift assay; format: cell-based; details: 0.3 μM, 48 h
T2 sequence (O75832 1-226): T1 sequence (O75832 1-226)

[12] = tested on: A549 spheroids; experiment: Live-dead cell assay, A549 spheroids; format: cell-based; details: day 15, both concentrations
Summary of the method: as §3

[13] = tested on: HuH6 cells; experiment: Western blot of TSP levels, HuH6; format: cell-based, human; details: 48 h (Figure S1)
Summary of the method: as §2

[14] = tested on: MDA-MB-231 cells; experiment: Cell cycle analysis, MDA-MB-231; format: cell-based; details: 2 μM, 72 h
Summary of the method: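 MDA-MB-231 cells in 10 cm dishes were exposed to 2 μM test compound (0.1% DMSO final) or DMSO alone for 72 h. Harvested cells were normalized, fixed in 70% ethanol at −20 °C overnight, pelleted and stained with a PI kit for 40 min at 37 °C. Analysis was by flow and imaging cytometry; mean ± SD, n = 3.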

[15] = biological target: T3, gankyrin in MDA-MB-231 cells (Homo sapiens, UniProt O75832); experiment: Cellular thermal shift assay; format: cell-based; details: 2 μM, 48 h
T3 sequence (O75832 1-226): T1 sequence (O75832 1-226)
Summary of the method: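 Intact MDA-MB-231 cells were treated 48 h with 2 μM test compound (0.5% DMSO final) or DMSO. Cells were split into aliquots and heated separately at 50, 53, 56, 59, 62 and 65 °C. Lysis was in RIPA on ice for 60 min, then lysates were cleared at 15,000 rpm, 15 min, 4 °C. Equal protein was immunoblotted for gankyrin with actin as reference, and melt curves were built; mean ± SD, n = 3.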

For `COC(=O)c1ccc(-n2cc(CCCC(=O)Nc3ccc(C)cc3)nn2)cc1` [Compound 20, Methyl p-{4-[3-(N-p-tolylcarbamoyl)propyl]-1H-1,2,3-triazol-1-yl}benzoate], the “improvement in antiproliferative activity against MDA-MB-231 as compared to cjoc42” value [1] was 8–10 fold.

In the case of `COC(=O)c1ccc(-n2cc(CCCC(=S)Nc3ccc(C)cc3)nn2)cc1` [Compound 21, Methyl p-{4-[3-(p-tolylcarbamthioyl)propyl]-1H-1,2,3-triazol-1-yl}benzoate], the “improvement in antiproliferative activity against A549 as compared to cjoc42” value [2] is reported as ~10 fold and the “improvement in antiproliferative activity against MDA-MB-231 as compared to cjoc42” value [1] is reported as 8–10 fold.

With `COC(=O)c1ccc(-n2cc(CCCNC(=O)Nc3ccc(C)cc3)nn2)cc1` [Compound 26, Methyl p-(4-{3-[3-(p-tolyl)ureido]propyl}−1H-1,2,3-triazol-1-yl)benzoate] the “improvement in antiproliferative activity against MDA-MB-231 as compared to cjoc42” value [1] was 8–10 fold.

For `COC(=O)c1ccc(-n2cc(CCCOc3ccc(C)cc3)nn2)cc1` [Compound 33, Methyl p-{4-[3-(p-tolyloxy)propyl]-1H-1,2,3-triazol-1-yl}benzoate], the “improvement in antiproliferative activity against MDA-MB-231 as compared to cjoc42” value [1] was 8–10 fold.

`Cc1ccc(NC(=O)CCCn2cc(-c3ccc(C(F)(F)F)cc3)nn2)cc1` [Compound 51b, N-p-Tolyl4-{4-[p-(trifluoromethyl)phenyl]-1H-1,2,3-triazol-1-yl}butyramide] was tested, and the “% colony growth” value ([3]; 2.30 μM) was 60.3%, the “gankyrin binding by protein thermal shift” value [4] was “effectively bind gankyrin” and the “CD spectra: α-helical (secondary structure) content of gankyrin” value (“CD spectra: α-helical” below) [5] was “enhancement in the 222 nm spectral minimum; also recorded: signal enhancement”. The “thermal denaturation of gankyrin monitored at 217 nm” value (“thermal denaturation” for short) [5] was “complete denaturation across the entire measured temperature range”, the Rb levels [6] was “increase in Rb levels” and the gankyrin levels [6] was “remained relatively unchanged”. The p53 levels [6] was “relatively unchanged levels of p53”, the “green fluorescence intensity (live cells)” value [7] was “decrease in green intensity (live cells)” and the “red fluorescence intensity (dead cells)” value [7] was “increase in red fluorescence intensity (dead cells)”.

For `COC(=O)c1ccc(-c2cn(CCCC(=O)Nc3ccc(-c4ccccc4)cc3)nn2)cc1` [Compound 51c, Methyl p-{1-[3-(N-4-biphenylylcarbamoyl)propyl]-1H-1,2,3-triazol-4-yl}benzoate], the “% colony growth” value [8] was 61.9%, the “gankyrin binding by protein thermal shift” value [4] was “effectively bind gankyrin” and the “CD spectra: α-helical” value [5] was “weakening of secondary structure content in gankyrin”. For the same molecule, the “thermal denaturation” value [5] was “complete denaturation across the entire measured temperature range”, the “gankyrin precipitation in CD sample (visual examination)” value [5] was “only showed marginal precipitation” and the Rb levels [9] was “increased Rb levels”. The gankyrin levels [9] was “remained relatively unchanged”, the p53 levels [9] was “relatively unchanged p53 levels” and the “phosphorylated p53 (Ser6) levels” value [9] was “increase the expression levels of phosphorylated p53 (Ser6)”. For the same molecule, the “phosphorylated p53 (Ser15) levels” value [9] was “also increased phosphorylated p53 (Ser15) expression levels”, the “cell population in the S and G2/M phases” value [10] was “significantly decreasing the cell population in the S and G2/M phases” and the “cells in the G0/G1 phase” value [10] was “significant increase in the number of cells in the G0/G1 phase”. The “gankyrin thermal stability (CETSA)” value [11] was “significant ability to decrease gankyrin thermal stability”, the “green intensity (live cells)” value [12] was “dose-dependent decrease in green intensity” and the “red intensity (dead cells)” value [12] was “increase in red intensity”.

`O=C(CCCn1cc(-c2ccc(C(F)(F)F)cc2)nn1)Nc1ccc(-c2ccccc2)cc1` [Compound 51d, N-4-Biphenylyl4-{4-[p-(trifluoromethyl)phenyl]-1H-1,2,3-triazol-1-yl}butyramide] was tested, and the “% colony growth” value ([3]; 1.0 μM) was 72.4%, the “gankyrin binding by protein thermal shift” value [4] was “effectively bind gankyrin” and the “CD spectra: α-helical” value [5] was “weakening of secondary structure content in gankyrin”. The “thermal denaturation” value [5] was “maintained gankyrin’s expected two-state transition but unfolded at an accelerated rate”, the “gankyrin precipitation in CD sample (visual examination)” value [5] was “only showed marginal precipitation” and the Rb levels [6] was “increase in Rb levels”. For the same molecule, the gankyrin levels [6] was “remained relatively unchanged”, the p53 levels [6] was “relatively unchanged levels of p53” and the “p53 and Rb levels” value [13] was “increased levels of both p53 and Rb”. For the same molecule, the “cell population in the G2/M phase” value [14] was “decrease in the cell population in the G2/M phase”, the “cell population in the S phase” value [14] was “relatively unchanged” and the “cells in the G0/G1 phase” value [14] was “significant increase in the number of cells in the G0/G1 phase”. For the same molecule, the “gankyrin thermal stability (CETSA)” value [15] was “significantly decreased”, the “green fluorescence intensity (live cells)” value [7] was “significant decrease in green fluorescence intensity (live cells)” and the “red fluorescence intensity (dead cells)” value [7] was “significant increase in red fluorescence intensity (dead cells)”.

With “Methyl p-{4-[3-(p-toluoxy)propyl]-1H-1,2,3-triazol-1-yl}benzoate [Compound 25]” the IC50 [2] was > 100 µM and the IC50 [1] was > 100 µM.

For “Methyl p-{4-[3-(p-tolylcarbamthioyl)propyl]-1H-1,2,3-triazol-1-yl}benzoate [Compound 24]”, the IC50 [2] was > 100 µM and the IC50 [1] was 82.4 µM.
